Data as given in ChEMBL document CHEMBL1134070, “Ring-Constrained (N)-methanocarba nucleosides as adenosine receptor agonists: independent 5'-uronamide and 2'-deoxy modifications” (Bioorg Med Chem Lett, 2001).

How the values were obtained:
[1] = target: Adenosine receptor A2a (Rattus norvegicus) (UniProt P30543); test: Displacement of [3H]-CGS- 21680 from A2A receptors (rA2A) in rat striatal membranes at 10 uM; format: cell membranes; details: Membrane
Method in brief: (§1)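 Rat striatal membranes; percent displacement of specific [3H]CGS 21680 binding at A2A receptors measured at a single 10 μM test concentration.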

[2] = target: T1, Adenosine receptor A1 (Rattus norvegicus, UniProt P25099); test: Ability to displace specific radioligand [3H]R-PIA binding at Adenosine A1 receptor in rat brain membrane; format: cell membranes
T1 sequence (P25099 whole entry): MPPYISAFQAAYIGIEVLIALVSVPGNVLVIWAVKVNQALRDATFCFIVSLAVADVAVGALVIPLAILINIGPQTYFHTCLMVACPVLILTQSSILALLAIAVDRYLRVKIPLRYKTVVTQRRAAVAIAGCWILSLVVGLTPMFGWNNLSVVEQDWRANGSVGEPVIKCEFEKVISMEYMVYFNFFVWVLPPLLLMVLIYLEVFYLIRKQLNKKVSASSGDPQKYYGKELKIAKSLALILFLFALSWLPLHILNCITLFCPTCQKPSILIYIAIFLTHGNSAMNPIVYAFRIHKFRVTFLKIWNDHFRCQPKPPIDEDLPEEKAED
Method in brief: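 Rat brain membranes; competition against specific [3H]R-PIA binding at A1 receptors.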

[3] = target: T2, Adenosine receptor A3 (Homo sapiens, UniProt P0DMS8); test: Ability to displace specific radioligand [125I]AB-MECA binding at human Adenosine A3 receptor expressed in CHO cells; format: cell-based
T2 sequence (P0DMS8 whole entry): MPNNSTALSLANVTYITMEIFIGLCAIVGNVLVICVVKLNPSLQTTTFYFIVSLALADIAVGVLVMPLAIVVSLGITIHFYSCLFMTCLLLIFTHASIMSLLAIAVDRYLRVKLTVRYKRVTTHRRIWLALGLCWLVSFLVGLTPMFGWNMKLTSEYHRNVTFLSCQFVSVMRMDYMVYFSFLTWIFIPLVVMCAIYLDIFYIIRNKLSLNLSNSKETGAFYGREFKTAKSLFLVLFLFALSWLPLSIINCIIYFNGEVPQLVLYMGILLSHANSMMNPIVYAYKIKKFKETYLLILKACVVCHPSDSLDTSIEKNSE

[4] = target: T2, Adenosine receptor A3; test: Agonist efficacy as effective concentration to stimulate binding of [35S]GTP-gamma-S, by activation of human A3AR receptor; format: functional
[5] = target: T3, Adenosine receptor A2a (Rattus norvegicus, UniProt P30543); test: Ability to displace specific radioligand [3H]-CGS- 21680 binding at A2A receptors (rA2A) in rat brain membrane; format: cell membranes
T3 sequence (P30543 whole entry): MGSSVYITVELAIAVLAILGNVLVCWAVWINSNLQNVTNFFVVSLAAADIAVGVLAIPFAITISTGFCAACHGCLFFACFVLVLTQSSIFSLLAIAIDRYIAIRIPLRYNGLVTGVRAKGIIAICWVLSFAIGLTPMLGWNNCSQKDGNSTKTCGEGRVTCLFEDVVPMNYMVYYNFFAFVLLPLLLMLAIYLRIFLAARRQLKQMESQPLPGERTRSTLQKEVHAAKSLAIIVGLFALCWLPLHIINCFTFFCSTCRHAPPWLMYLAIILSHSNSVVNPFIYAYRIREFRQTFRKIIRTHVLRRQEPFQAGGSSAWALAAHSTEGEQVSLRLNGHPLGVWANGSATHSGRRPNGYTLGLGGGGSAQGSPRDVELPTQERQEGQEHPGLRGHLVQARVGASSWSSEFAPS
Method in brief: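 Rat striatal membranes; competition against specific [3H]CGS 21680 binding at A2A receptors.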

[6] = target: T3, Adenosine receptor A2a; test: Displacement of [3H]-CGS- 21680 from Adenosine A2A receptor in rat brain membrane; format: cell membranes
[7] = target: Adenosine receptor A2a (Rattus norvegicus) (UniProt P30543); test: Displacement of [3H]-CGS- 21680 from A2A receptors (rA2A) in rat striatal membranes at 100 uM; format: cell membranes; details: Membrane
Method in brief: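 Rat striatal membranes; percent displacement of specific [3H]CGS 21680 binding at A2A receptors measured at a single 100 μM test concentration.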

[8] = target: T4, Adenosine receptor A1 (Homo sapiens) (UniProt P30542); test: Efficacy to stimulate binding of [35S]GTP-gamma-S, at human Adenosine A1 receptor; format: functional
T4 sequence (whole entry): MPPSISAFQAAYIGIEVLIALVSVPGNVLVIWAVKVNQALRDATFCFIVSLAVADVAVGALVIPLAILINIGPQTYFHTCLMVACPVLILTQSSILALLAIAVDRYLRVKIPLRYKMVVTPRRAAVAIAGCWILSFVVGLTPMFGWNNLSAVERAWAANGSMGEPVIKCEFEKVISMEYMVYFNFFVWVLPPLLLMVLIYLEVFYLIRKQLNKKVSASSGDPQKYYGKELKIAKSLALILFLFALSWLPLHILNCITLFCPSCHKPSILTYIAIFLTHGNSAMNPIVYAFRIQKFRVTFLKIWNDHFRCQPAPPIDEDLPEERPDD
Method in brief: (§2)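 Functional agonist assay: stimulation of [35S]GTP-γ-S binding following activation of the human A1 receptor. EC50 and percent efficacy reported as mean±value.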

[9] = target: T5, Adenosine receptor A1 (Homo sapiens, UniProt P30542); test: Agonist efficacy as effective concentration to stimulate binding of [35S]GTP-gamma-S, at human A1 adenosine receptor; format: functional
T5 sequence (P30542 whole entry): T4 sequence (whole entry)
Method in brief: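 Functional agonist assay measuring agonist-stimulated [35S]GTP-γ-S binding through activation of the human A1AR. Potency was reported as EC50 together with percent efficacy, each as mean ± error.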

[10] = target: Adenosine receptor A2a (Rattus norvegicus) (UniProt P30543); test: Displacement of [3H]-CGS- 21680 from Adenosine A2A receptor in rat striatal membranes at 10 uM; format: cell membranes; details: Membrane; method in brief: as §1
[11] = target: T5, Adenosine receptor A1; test: Agonist efficacy as effective concentration to stimulate binding of [35S]GTP-gamma-S, at human Adenosine A1 receptor; format: functional; method in brief: as §2

Adenosine receptor A2a (Rattus norvegicus), sequence (P30543 whole entry): as the sequence (P30543 whole entry) above

Ki [2] [nM] | Ki [3] [nM] | Ki [5] [nM] | SMILES | other results
8730 | 912 | 25400 | OC[C@@]12C[C@@H]1[C@@H](n1cnc3c(NCc4cccc(I)c4)nc(Cl)nc31)C[C@@H]2O | –
884 | 22.5 | – | CNc1nc(Cl)nc2c1ncn2[C@H]1[C@H](O)[C@H](O)[C@]2(CO)C[C@H]12 | Displacement [10]: < 10%
83.9 | – | 1660 | CNC(=O)[C@@]12C[C@@H]1[C@@H](n1cnc3c(NCc4cccc(I)c4)nc(Cl)nc31)[C@H](O)[C@@H]2O | –

Continued, molecule first:

SMILES | Ki [2] [nM] | Ki [3] [nM] | Ki [5] [nM] | other results
CNC(=O)[C@@]12C[C@@H]1[C@@H](n1cnc3c(NC)nc(Cl)nc31)[C@H](O)[C@@H]2O | 805 | 6.19 | – | Displacement [1]: < 10%; EC50 [4]: 25.5 nM
CNC(=O)[C@@]12C[C@@H]1[C@@H](n1cnc3c(NCc4cccc(I)c4)ncnc31)[C@H](O)[C@@H]2O | 52.7 | 2.39 | 548 | EC50 [4]: 6.8 nM
CCNC(=O)[C@@]12C[C@@H]1[C@@H](n1cnc3c(N)ncnc31)[C@H](O)[C@@H]2O | – | – | – | Ki [6]: 100 nM
OC[C@@]12C[C@@H]1[C@@H](n1cnc3c(NC4CCCC4)ncnc31)C[C@@H]2O | 5110 | 2880 | – | Displacement [7]: 15%; Efficacy [8]: 30%; EC50 [9]: 2890 nM
OC[C@@]12C[C@@H]1[C@@H](n1cnc3c(NC4CCCC4)nc(Cl)nc31)C[C@@H]2O | – | – | – | Displacement [7]: 45%; Efficacy [8]: 40%; EC50 [11]: 2280 nM
CNc1ncnc2c1ncn2[C@H]1[C@H](O)[C@H](O)[C@]2(CO)C[C@H]12 | – | – | – | Displacement [10]: < 10%
Nc1nc(Cl)nc2c1ncn2[C@H]1[C@H](O)[C@H](O)[C@]2(CO)C[C@H]12 | 273 | 84.7 | – | –
